The list is not random: actives were taken first. Their share in the collection is about 3.5%.
FGF22 binding: FGF22 (human) thermal shift binding. recombinant FGF22 thermal shift, SYPRO orange fluorescence; percent of sucrose octasulfate shift, DMSO zero. hit rate 1.5% among 340,000. AID 651658. activity (Tm shift, normalised), % at 9.99 µM;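 active = mean Tm shift, scaled 0 neutral to 100 positive control, at about 1.3% or above, every replicate too, limit read from the data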
Env fusion inh: inhibitors of HIV Env-mediated cell fusion. HeLa-JRFL Env/CEM21 cell fusion, luciferase. inhibition, % at 12.3 µM. hit rate 1.1% among 360,000. AID 651610;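 active = mean replicate inhibition score of at least 50 and every replicate individually at or above 50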;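 also: 0% = plate neutral controls and 100% = maraviroc near 300 nM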
Cneo AK release: causes C. neoformans cell lysis; adenylate kinase release luminescence, 4 h; normalised: neutral wells 0, clomiphene wells 100; lysis activity, % at 15 µM; hit rate 0.2% among 360,000; AID 651654;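 active = mean lysis activity across replicates of at least 80%, whatever share of replicates individually reach that level; inactive = mean lysis activity below 80%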
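Assay system: C. neoformans cells. Amount: yeast cell density of 5 × 10^6 cells/mL. Technique: AK luminescence. Buffer or medium: YPD. Times: static 4 h at 37 °C with compound, 1 h detection. Dosing: single-point compound dose. Read-out: lysis from increased AK signal.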
PGC1a acetyl inh: lowers PGC1a acetylation signal in U2OS cells; AlphaScreen anti-acetyl-lysine; with virally co-expressed GCN5 acetyltransferase; inhibition, % at 15.6 µM; hit rate 0.17% among 350,000;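 active = every replicate shows inhibition of at least 40%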;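 also: 0% = neutral control wells and 100% = positive control wells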
ERAP1 HTS inh: inhibitors of human ERAP1 aminopeptidase; Q9NZ08; recombinant ERAP1, Leu-AMC fluorescence, 60 min; inhibition, % at 10.7 µM; hit rate 0.15% among 340,000; AID 652197;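 active = mean replicate inhibition of at least 30%, or all replicates individually reaching that 30% level; inactive = mean below 30% and not every replicate reaching it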;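 also: 0% = neutral control wells and 100% = L-leucinethiol positive control wells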
Target sequence (Q9NZ08 whole entry, looked up): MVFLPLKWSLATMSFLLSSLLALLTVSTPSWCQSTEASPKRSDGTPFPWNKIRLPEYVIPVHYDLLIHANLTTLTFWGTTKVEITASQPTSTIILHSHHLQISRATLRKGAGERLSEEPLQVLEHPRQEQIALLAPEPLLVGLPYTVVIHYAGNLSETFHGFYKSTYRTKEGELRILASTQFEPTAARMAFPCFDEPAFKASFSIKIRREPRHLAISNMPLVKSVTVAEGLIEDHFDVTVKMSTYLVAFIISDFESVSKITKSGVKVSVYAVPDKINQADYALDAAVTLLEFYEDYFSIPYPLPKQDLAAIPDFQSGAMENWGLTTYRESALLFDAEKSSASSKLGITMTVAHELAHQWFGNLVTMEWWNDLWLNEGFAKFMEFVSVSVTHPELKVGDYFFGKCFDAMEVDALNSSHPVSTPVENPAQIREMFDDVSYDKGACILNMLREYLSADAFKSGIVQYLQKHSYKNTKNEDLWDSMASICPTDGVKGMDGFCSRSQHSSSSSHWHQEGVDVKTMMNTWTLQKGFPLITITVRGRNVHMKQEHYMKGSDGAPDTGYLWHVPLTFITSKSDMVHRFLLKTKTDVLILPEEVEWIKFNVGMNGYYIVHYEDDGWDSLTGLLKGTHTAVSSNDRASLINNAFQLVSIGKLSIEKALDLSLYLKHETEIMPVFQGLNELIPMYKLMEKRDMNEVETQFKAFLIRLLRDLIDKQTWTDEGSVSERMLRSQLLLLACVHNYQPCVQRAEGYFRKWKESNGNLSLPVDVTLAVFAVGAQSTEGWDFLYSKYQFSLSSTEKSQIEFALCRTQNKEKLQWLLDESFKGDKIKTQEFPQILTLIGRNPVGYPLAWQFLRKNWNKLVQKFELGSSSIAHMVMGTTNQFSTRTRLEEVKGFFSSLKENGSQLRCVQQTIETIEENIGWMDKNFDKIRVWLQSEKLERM
Ecoli rRNA inh: selective bacterial rRNA inhibition in E. coli. AID 720706. hit rate 1.6% among 350,000. GFP signal change (wild-type ribosome), % (test concentration not listed). E. coli WT GFP vs humanized-ribosome RFP mutants, fluorescence, 24 h; active compounds read low; DMSO median 0, no signal -100;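 active = significant combined selectivity score with lowered wild-type GFP, culture density cut under 30%, mutant RFP and density less affected; inactive = any of these conditions unmet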
* marks the source's active call; other numbers are inactive results; x = no result shown; ! = not active in a repeat; [ ] = dose if it differs, or a comment.

SMILES	FGF22 binding	Env fusion inh	Cneo AK release	PGC1a acetyl inh	ERAP1 HTS inh	Ecoli rRNA inh
CC1CCN(c2nc(N3CCCCC3)nc(N3CCCCC3)n2)CC1	43*	-13	0	0	-1	21
CN(Cc1ccccc1)C(=O)c1ccc2c(c1)OCO2	x	-17	x	x	x	x
C[C@@H]1CCCCO[C@@H](CN(C)Cc2ccc(Cl)c(Cl)c2)[C@H](C)CN([C@@H](C)CO)C(=O)c2cc(NS(=O)(=O)c3ccc(F)cc3)ccc2O1	-1	12[16.7 µM]	11	-16	2	0
N/C(=N\OC(=O)/C=C/c1ccccc1)c1cccnc1	43*	-39	x	x	-2	-5
CCOC(=O)CSc1nc2ccccc2c(=O)n1CC1COc2ccccc2O1 (stereo unspecified)	x	65*	1	1	x	x
C[C@H]1CN([C@@H](C)CO)S(=O)(=O)c2ccc(Br)cc2O[C@@H]1CN(C)S(=O)(=O)c1ccccc1F	0	21[16.7 µM]	94*!	-64	1	-13
CCN(CC)CCN1C(=O)C(=O)/C(=C(/O)c2ccc(S(=O)(=O)N3CCOCC3)cc2)C1c1ccc(C)cc1 (stereo unspecified)	44*	-5	x	x	1	0
CC(C)(C)[S@@](=O)N1Cc2cc(C(=O)NCCc3ccncc3)nc(-c3cccc(-c4cccnc4)c3)c2[C@H]1CCO	0	5[16.7 µM]	4	14	2	9
Cc1ccccc1CNS(=O)(=O)c1ccccc1[N+](=O)[O-]	0	1	4	8	11	-28*
C[C@@H]1CCCCO[C@@H](CN(C)C(=O)Nc2ccc(F)cc2)[C@H](C)CN([C@@H](C)CO)C(=O)c2cc(NC(=O)Nc3ccc(C(F)(F)F)cc3)ccc2O1	1.4*	17[16.7 µM]	0	0	-6	4
CO[C@@H]1CN(C)C(=O)c2cc(NC(=O)NC3CCCCC3)ccc2OC[C@H](C)N(C(C)=O)C[C@H]1C	x	x	x	-1	x	1
CC(/C=C/c1ccco1)=N/NC(=O)OC(C)(C)C	0	-5	x	x	4	24
Cc1ccc2nc(N/N=C/c3ccco3)cc(C)c2c1	0	-195	1	x	11	-20*
CC1(c2ccccc2)NC(=O)N(CC(=O)Nc2ccc([N+](=O)[O-])cc2)C1=O (stereo unspecified)	43*	-1	2	3	6	-13
COc1cccc(S(=O)(=O)N(C)C[C@H]2OCc3ccccc3-c3ccccc3C(=O)N([C@H](C)CO)C[C@H]2C)c1	0	-11[16.7 µM]	0	-6	-4	-1
CCc1ccc(/C=C2\SC(=S)N(CCCC(=O)NC3=NCCS3)C2=O)cc1	0	59*	-1	-3	-3	4
Cc1ccc(NC(=O)CSc2nc3[nH]ncc3c(=O)[nH]2)cc1	44*	6	-3	x	-3	x
C[C@H]1CN([C@@H](C)CO)C(=O)c2cccc(NC(=O)Nc3ccc(C(F)(F)F)cc3)c2O[C@@H]1CN(C)C(=O)Nc1cccc2ccccc12	0	14[16.7 µM]	-3	16	-1	4
CN(C)CCOCCOc1ccc(Cl)cc1C(C)(C)C	0	8	x	x	15	-26
Cc1ccsc1/C=N/Nc1ccc(C(=O)O)cc1	0	52	-2	2	-9	-14
COc1ccccc1C1=NOC(COC(=O)c2ccc(Br)cc2)C1 (stereo unspecified)	43*	-29	1	x	-2	-18
Cc1cc(OCC(=O)N(C)Cc2ccccc2)ccc1Br	0	6	-1	x	0	-26
CCn1c(SC)nnc1-c1nn(-c2ccccc2)ccc1=O	43*	-3	-2	x	103*	14
CNC(=O)C[C@@H]1CC[C@@H]2[C@H](COC[C@H](O)CN2S(=O)(=O)c2ccc(Oc3ccccc3)cc2)O1	1	x	-3	8	2	1
CCOC(=O)c1c(C)c(C(=O)Nc2ccc(N(C)C)cc2)c(C)n1CC	0	x	-2	-9	2	-16*
SMILES	FGF22 binding	Env fusion inh	Cneo AK release	PGC1a acetyl inh	ERAP1 HTS inh	Ecoli rRNA inh
CCOC(=O)c1oc2cc(O)cc(C)c2c(=O)c1-c1cscn1	x	x	-1	-1	x	x
CCN(C[C@H]1[C@@H](c2ccccc2)[C@@H](CO)N1C(C)=O)C(=O)c1ccccn1	0	x	3	-9	1	3
CC(C)NC(=O)N1CCCCN2[C@H](CO)[C@H](c3ccc(C#Cc4ccccc4F)cc3)[C@H]2C1	0	x	14	1	0	-57
O=Cc1[nH]c2ccccc2c1N(C(=O)CCl)c1ccc([N+](=O)[O-])cc1	0	45	1	15	0	-55*
COc1ccccc1NC(=O)N[C@@H]1C=C[C@H](CC(=O)N[C@H](C)c2ccccc2)O[C@H]1CO	0	95*[16.7 µM]	-3	-2	-1	0
CC1CCC(=C(C#N)c2nc(-c3cc4ccccc4oc3=O)cs2)CC1 (stereo unspecified)	x	x	-1	-5	x	x
